Data set [1] has as its system BT-474. As to the kind of experiment: Cytotoxicity against human BT474 cells at 0.05 to 0.25 uM after 48 hrs by WST-1 assay. Type of data set: cell-based. To be noted: bt-474, 48 h. For orientation: Tetrazolium dyes change colour on reduction, which living cells bring about.
A short description of data set [2]: Cytotoxicity against human Friedreich's ataxia lymphocytes at 0.05 to 0.25 uM after 48 hrs by WST-1 assay.
A short description of data set [3]: Cytoprotective activity in human Friedreich's ataxia lymphocytes assessed as reduction in DEM-induced oxidative stress at 0.5 uM preincubated for 16 hrs prior to DEM-stimulation measured after 6 hrs by trypan blue exclusion assay relative to untreated control. It counts as functional. Details: scale not given: the % may be the effect or the level left. Summed up:
(§1)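 FRDA lymphocytes treated with compound at 0.1–5 μM, then oxidatively stressed with diethyl maleate to deplete glutathione. Viability set to 100% for untreated cells. Mean ± SEM of three independent experiments run in duplicate.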

Data set [4] in a line: Cytoprotective activity in human Friedreich's ataxia lymphocytes assessed as reduction in DEM-induced oxidative stress at 5 uM preincubated for 16 hrs prior to DEM-stimulation measured after 6 hrs by trypan blue exclusion assay relative to untreated control. Type of data set: functional. Details: scale not given: the % may be the effect or the level left. Summed up: as §1

The species entered for data set [5] is Homo sapiens. As to the kind of experiment: Antioxidant activity in human Friedreich's ataxia lymphocytes assessed as suppression of DEM-induced lipid peroxidation after overnight incubation by flow cytometric analysis. Type of data set: functional. Summed up: (§2)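 FRDA lymphocytes treated with compound at 1, 5 or 10 μM, then stressed with DEM. Lipid peroxidation probed with C11-BODIPY581/591; oxidized green fluorescence, median intensity, measured by flow cytometry and compared with untreated control. Results given as % scavenging activity; mean ± SEM, n = 3.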
(In flow cytometry, cells or beads pass a laser one at a time.)

Data set [6] is filed under the species Homo sapiens. Briefly: Antioxidant activity in human Friedreich's ataxia lymphocytes assessed as suppression of DEM-induced ROS production at 5 to 10 uM preincubated for 16 hrs prior to DEM-stimulation measured after 80 mins by flow cytometric analysis. It counts as functional. Summed up: (§3)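 FRDA lymphocytes pretreated 16 h with compound (5 and 10 μM), then 5 mM diethyl maleate for 80 min to deplete glutathione. Cells washed, resuspended in PBS with 20 mM glucose, loaded with 10 μM DCFH-DA for 20 min. DCF fluorescence read by flow cytometry, 488 nm excitation, 530 ± 15 nm emission, 10,000 events. Expressed as % ROS scavenging; mean ± SEM, n = 3.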

The species named for data set [7] is Homo sapiens. As to the kind of experiment: Antioxidant activity in human Friedreich's ataxia lymphocytes assessed as suppression of DEM-induced lipid peroxidation at 10 uM after overnight incubation by flow cytometric analysis relative to untreated control. Type of data set: functional. Summed up: as §2
The species entered for data set [8] is Homo sapiens. Briefly: Antioxidant activity in human Friedreich's ataxia lymphocytes assessed as suppression of DEM-induced lipid peroxidation at 1 uM after overnight incubation by flow cytometric analysis relative to untreated control. It counts as functional. Summed up:
as §2

Data set [9] in a line: Cytoprotective activity in human Friedreich's ataxia lymphocytes assessed as reduction in DEM-induced oxidative stress at 2.5 uM preincubated for 16 hrs prior to DEM-stimulation measured after 6 hrs by trypan blue exclusion assay relative to untreated control. Type of data set: functional. Set-up: scale not given: the % may be the effect or the level left. In short, it runs like this: as §1

Data set [10] is filed under the species Homo sapiens. As to the kind of experiment: Antioxidant activity in human Friedreich's ataxia lymphocytes assessed as suppression of DEM-induced lipid peroxidation at 5 uM after overnight incubation by flow cytometric analysis relative to untreated control. Type of data set: functional. Summed up:
as §2

Data set [11] is filed under the species Homo sapiens. As to the kind of experiment: Cytoprotective activity in DEM-stimulated human Friedreich's ataxia lymphocytes assessed as cells with intact mitochondrial membrane potential at 5 uM preincubated for 16 hrs prior to DEM-stimulation measured after 140 mins by TMRM dye-based flow cytometric analysis (reference value: 92%). Type of data set: functional.

Data set [12] in a line: Cytoprotective activity in human Friedreich's ataxia lymphocytes assessed as reduction in DEM-induced oxidative stress at 0.1 uM preincubated for 16 hrs prior to DEM-stimulation measured after 6 hrs by trypan blue exclusion assay relative to untreated control. Type of data set: functional. Details: scale not given: the % may be the effect or the level left. In short, it runs like this:
as §1

Data set [13] is described as follows: Cytotoxicity against human Friedreich's ataxia lymphocytes at 5 to 20 uM after 48 hrs by WST-1 assay.
For data set [14], the target named is Heat shock protein HSP 90-beta (Homo sapiens) (UniProt P08238). As to the kind of experiment: Inhibition of HSP90 in human BT474 cells expressing HER2 assessed as HER2 protein degradation at 0.5 to 25 uM after 24 hrs by chemiluminescence assay. It counts as cell-based. To be noted: BT-474.
Chain of Heat shock protein HSP 90-beta (Homo sapiens) (P08238 whole entry): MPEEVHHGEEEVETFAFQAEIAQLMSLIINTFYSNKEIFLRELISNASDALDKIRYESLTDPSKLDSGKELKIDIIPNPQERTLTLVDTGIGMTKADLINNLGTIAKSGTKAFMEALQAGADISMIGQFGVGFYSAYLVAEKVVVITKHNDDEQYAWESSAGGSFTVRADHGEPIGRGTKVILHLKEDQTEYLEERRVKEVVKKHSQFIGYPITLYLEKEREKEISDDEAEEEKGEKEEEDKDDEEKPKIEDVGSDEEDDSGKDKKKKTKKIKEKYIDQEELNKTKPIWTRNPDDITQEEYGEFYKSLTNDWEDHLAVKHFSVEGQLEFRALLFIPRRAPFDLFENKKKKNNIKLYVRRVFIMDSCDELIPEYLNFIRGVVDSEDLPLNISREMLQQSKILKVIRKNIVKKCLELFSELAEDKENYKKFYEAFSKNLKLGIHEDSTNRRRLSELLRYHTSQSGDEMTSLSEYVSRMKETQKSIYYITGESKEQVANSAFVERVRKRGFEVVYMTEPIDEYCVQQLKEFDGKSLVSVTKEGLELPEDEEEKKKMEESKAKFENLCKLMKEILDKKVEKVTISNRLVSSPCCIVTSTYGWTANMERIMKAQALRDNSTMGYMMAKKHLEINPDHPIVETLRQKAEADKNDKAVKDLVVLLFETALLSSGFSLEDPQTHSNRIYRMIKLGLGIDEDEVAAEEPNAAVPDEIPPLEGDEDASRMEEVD
Data set [15] deals with Amyloid-beta precursor protein (Homo sapiens) (UniProt P05067). As to the kind of experiment: Neuroprotective activity in differentiated human SH-SY5Y cells assessed as decrease in amyloid beta (1 to 42)-induced neurotoxicity incubated overnight prior to amyloid beta (1 to 42)-stimulation measured after 48 hrs by WST-1 assay. Type of data set: functional, cell-based.
Chain of Amyloid-beta precursor protein (Homo sapiens) (P05067 whole entry): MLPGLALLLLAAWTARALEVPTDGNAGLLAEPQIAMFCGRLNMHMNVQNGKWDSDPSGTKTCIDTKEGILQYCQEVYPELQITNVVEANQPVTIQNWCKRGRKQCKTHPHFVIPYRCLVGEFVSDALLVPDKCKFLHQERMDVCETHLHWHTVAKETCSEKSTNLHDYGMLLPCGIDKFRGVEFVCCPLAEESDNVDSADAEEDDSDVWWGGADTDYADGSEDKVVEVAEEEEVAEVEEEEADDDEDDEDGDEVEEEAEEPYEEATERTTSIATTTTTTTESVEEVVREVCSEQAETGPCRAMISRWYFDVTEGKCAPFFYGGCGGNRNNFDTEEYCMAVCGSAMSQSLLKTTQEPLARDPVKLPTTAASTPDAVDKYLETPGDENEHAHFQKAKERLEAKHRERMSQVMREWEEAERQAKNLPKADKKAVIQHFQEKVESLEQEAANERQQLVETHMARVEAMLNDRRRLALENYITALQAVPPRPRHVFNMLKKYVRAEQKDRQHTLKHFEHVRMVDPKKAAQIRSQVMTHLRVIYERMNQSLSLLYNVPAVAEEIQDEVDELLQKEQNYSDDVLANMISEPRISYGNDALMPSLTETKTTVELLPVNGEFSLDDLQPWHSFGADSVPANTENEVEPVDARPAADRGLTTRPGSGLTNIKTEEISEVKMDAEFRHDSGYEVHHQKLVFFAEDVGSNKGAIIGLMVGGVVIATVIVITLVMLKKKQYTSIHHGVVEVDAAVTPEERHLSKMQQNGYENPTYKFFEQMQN
A short description of data set [16]: Cytotoxicity against DEM-stimulated human Friedreich's ataxia lymphocytes assessed as effect on intracellular glutathione concentration at 1 to 10 uM. It counts as cell-based.
Data set [17] is filed under the species Homo sapiens. As to the kind of experiment: Antioxidant activity in human Friedreich's ataxia lymphocytes assessed as suppression of DEM-induced ROS production preincubated for 16 hrs prior to DEM-stimulation measured after 80 mins by flow cytometric analysis. Type of data set: functional. Summed up: as §3
Data set [18] is filed under the species Homo sapiens. Briefly: Cytoprotective activity in BSO-stimulated human Friedreich's ataxia fibroblasts assessed as preservation of mitochondrial membrane potential at 5 uM after 12 hrs by JC-1 dye-based Zeiss fluorescent microscopic analysis.
Data set [19] addresses Heat shock protein HSP 90-beta (Homo sapiens) (UniProt P08238). As to the kind of experiment: Inhibition of HSP90 in human BT474 cells expressing HER2 assessed as increase in HSP90 protein level at 0.5 to 5 uM after 24 hrs by chemiluminescence assay. Type of data set: cell-based. To be noted: BT-474.
Data set [20] is filed under the species Homo sapiens. As to the kind of experiment: Cytoprotective activity in human Friedreich's ataxia lymphocytes assessed as reduction in DEM-induced oxidative stress preincubated for 16 hrs prior to DEM-stimulation measured after 6 hrs by trypan blue exclusion assay. Type of data set: functional. Summed up: as §1
The test system of data set [21] is BT-474. As to the kind of experiment: Cytotoxicity against human BT474 cells at 5 to 20 uM after 48 hrs by WST-1 assay. The conditions noted are these: bt-474, 48 h. Type of data set: cell-based.

Active and inactive are the calls of the source. The calls are words filed in the database; no cut-off is given here.

In ChEMBL document CHEMBL2440049, “A structurally simplified analogue of geldanamycin exhibits neuroprotective activity” (ACS Med Chem Lett, 2013) one finds Activity and inhibition data, which are given here for four molecules.

As to `COC1=C2C[C@@H](C)C[C@H](OC)[C@H](O)[C@@H](C)/C=C(\C)[C@H](OC(N)=O)[C@@H](OC)/C=C\C=C(/C)C(=O)NC(=CC1=O)C2=O` [GELDANAMYCIN], the Activity result in [1] and in data set [2] was “Toxic” throughout.
`CCCCCCCCCCCCCC1=C(OC)C(=O)C=C(NCCCCCC)C1=O`: the Activity in data set [3] was 50%; in data set [4], 80%; in data set [5], “Dose-dependent effect”; in [7] it was 70%; in [8], 14%; in [9], 66%. In addition, the Activity in data set [10] turned out to be 61%; in [11], 56%; in data set [12], 20%. Besides, in [6], the outcome was Active.
For `COC1=C2CCCCCCCCCCCCCCCNC(=CC1=O)C2=O`, the Activity was 69% in [3]; “Non-toxic” in data set [13]; 92% in [4]; “Dose-dependent effect” in data set [15]; “Dose-dependent effect” in [5]; “Non-toxic” in data set [16]. For the same molecule, the Activity in [7] is 83%; in [8], 29%; in [17], “Dose-dependent effect”; in data set [9] it was 83%; in data set [20] it was “Dose-dependent effect”; in data set [21] it was “Non-toxic”. Moreover, the Activity in data set [10] worked out at 72%; in [11], 80%; in data set [12] it was 36%. The inhibition entry in [14] and in data set [19] was “inactive” each time. Besides, the result in data set [18] was Active.
Consider `CCCCCCCCCCCCCC1=C(O)C(=O)C=C(NCCCCCC)C1=O`, for which the Activity was determined as 22% in data set [3]; 65% in data set [4]; 38% in data set [7]; 2% in [8]; 43% in data set [9]; 27% in data set [10]. The Activity in [11] was 43%; in [12], 18%. The outcome in data set [6] was Active.
